Compounds with a hit are over-represented: about 2.1% of the library has one in this group of screens.
GRK2 aptamer HTS: compounds blocking aptamer binding on GRK2 – biochemical, human GRK2, bead flow cytometry, HTS, primary screen | inhibition of aptamer binding, % at 10 µM | AID 488847, 2010 | Beta-adrenergic receptor kinase 1 (Homo sapiens), P25098 | 0.59% of 330,000 active | FAM-aptamer displacement from GRK2;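 active means inhibition of aptamer binding above 40%, roughly 3 SD of noise, on plates passing a quality check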;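 further: median bead fluorescence of bound FAM aptamer so fluorescent compounds give negative values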
LMPTP block: LMPTP phosphatase inhibitors, primary screen, biochemical, fluorescence intensity, uHTS. recombinant LMPTP-A, OMFP fluorogenic substrate. inhibition, % at 20 µM. 0.22% of 360,000 active;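 active means compounds that cut the enzyme signal by at least half of the control window in the single-dose screen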
Target sequence (P24666 whole entry, looked up): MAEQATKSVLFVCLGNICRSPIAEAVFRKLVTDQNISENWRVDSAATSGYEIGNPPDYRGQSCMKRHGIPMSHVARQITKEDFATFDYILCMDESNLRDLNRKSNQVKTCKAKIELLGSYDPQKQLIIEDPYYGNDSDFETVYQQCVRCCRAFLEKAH
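material = LMPTP-A | quantity = 0.625 nM enzyme | reagent = OMFP substrate, 400 µM final | buffer or medium = Bis-Tris pH 6.0, DTT, detergent | detection = endpoint fluorescence intensity from OMFP dephosphorylation | dosing = single 20 µM dose | read-out basis = % inhibition relative to no-enzyme and uninhibited control wells | control set = no-enzyme and uninhibited controls | timing = 50 min at room temperature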
DNMT1 block: human DNMT1 methyltransferase inhibitors, primary screen, biochemical, molecular beacon, fluorescence, HinP1I cleavage, uHTS | AID 588458, 2011 | inhibition (reported as % activation of signal), % at 10 µM | DNA (cytosine-5)-methyltransferase 1 (Homo sapiens), P26358 | 0.83% of 360,000 active; in the data active means inhibition above about 50%
STEP inh: STEP phosphatase inhibitors, primary screen, biochemical, fluorescence intensity, uHTS; 0.25% of 360,000 active; inhibition, % at 20 µM; recombinant STEP, OMFP fluorogenic substrate; Tyrosine-protein phosphatase non-receptor type 5 (Homo sapiens), P54829;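 active means inhibition at 20 µM, scaled per plate between control wells, above about 37%, limit read from the data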
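System: STEP (striatal-enriched tyrosine phosphatase) enzyme, cell-free; medium: Bis-Tris pH 6.0 buffer with DTT, detergent; dosing: 20 µM, 1% DMSO; times: reaction 20 min, ambient temperature; detection: fluorescence, 480/540 nm; read-out basis: normalized % inhibition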
SUMO1-SIM PPI: modulators of SUMO1 protein-protein interactions, primary screen, biochemical, uHTS; AID 602429, 2012; SUMO1 binding to a labelled peptide, TR-FRET, 1 h; 0.33% of 360,000 active; inhibition, % at 20 µM; Small ubiquitin-related modifier 1 (Homo sapiens), P63165; in the data active means inhibition above about 37%
Target sequence (P63165 whole entry, looked up): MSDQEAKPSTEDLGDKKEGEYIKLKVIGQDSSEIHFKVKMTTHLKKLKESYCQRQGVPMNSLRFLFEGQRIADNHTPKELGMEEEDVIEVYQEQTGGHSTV
Scp-1 inhibitor: Scp-1 phosphatase inhibitors, primary screen, biochemical, colorimetric, uHTS | Carboxy-terminal domain RNA polymerase II polypeptide A small phosphatase 1 (Homo … | Recombinant Scp1, phosphopeptide, malachite green phosphate absorbance | inhibition, % at 20 µM | 0.88% of 340,000 active | AID 493091, 2011;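 active means inhibition above about 50% at 20 µM, limit read from the data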
Target sequence (Q9GZU7 76-261 limits assumed): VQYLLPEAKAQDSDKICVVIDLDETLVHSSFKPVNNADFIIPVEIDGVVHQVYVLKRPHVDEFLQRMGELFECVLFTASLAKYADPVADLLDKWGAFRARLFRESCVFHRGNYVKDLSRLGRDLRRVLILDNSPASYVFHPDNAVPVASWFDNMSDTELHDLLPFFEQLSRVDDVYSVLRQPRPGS
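Material: truncated SCP-1 phosphatase (76-261aa) / Buffer or medium: 50 mM Tris acetate pH 5.5, 0.005% Tween-20, 10 mM MgCl2 / Compound dosing: one concentration, 20 µM, with 1.0% DMSO / Incubation: 45 min room-temperature reaction, 5 min colour, 30 min stabiliser / Detection: colorimetric free-phosphate detection, absorbance 630 nm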
Numbers stand for hits; . = inactive; / = no result given.

SMILES	GRK2 aptamer HTS	LMPTP block	DNMT1 block	STEP inh	SUMO1-SIM PPI	Scp-1 inhibitor
CC(CC(=O)Nc1ccc2c(c1)c(=O)n(C)n2Cc1ccc(F)cc1)c1ccccc1 (stereo not given)	/	.	.	.	.	/
CCNc1nc2c(c(=O)[nH]c(=O)n2C)n1CC(C)C	.	.	.	.	42.5	.
CSc1nsc(/C=C/Nc2ccc(F)cc2F)c1C#N	98	.	.	.	.	.
COc1ccc(-c2cc(C#N)nc(N3CCNCC3)n2)cc1	.	.	79.4	.	.	.
CC1CCc2c(sc(NC(=O)C3c4ccccc4Oc4ccccc43)c2C(N)=O)C1 (stereo not given)	.	.	.	.	.	.
Cc1cc(C(F)(F)F)c2c(C)nn(CCc3nn[nH]n3)c2n1	.	.	.	.	.	.
O=C(CCN1C(=O)/C(=C/c2ccc(F)cc2)SC1=S)NC1C=CS(=O)(=O)C1 (stereo not given)	.	.	.	.	.	.
O=C(N/N=C/c1ccc([N+](=O)[O-])o1)C(=O)Nc1ccc(C(=O)O)cc1	.	.	.	.	.	.
CN(C)S(=O)(=O)c1ccc(C(=O)OCC(=O)c2ccc3c(c2)NC(=O)CO3)cc1	.	56.9	.	.	.	.
O=C(CCC(=O)Nc1ccc(F)cc1)N/N=C/c1cc([N+](=O)[O-])ccc1O	.	.	.	.	.	.
COc1cc(Br)c(C(=O)c2nccc3cc(OC)c(OC)cc23)cc1OC	.	.	92.1	.	.	.
CCC(=O)N1CCC(C)(C(=O)Nc2nccc3ccccc23)C1 (stereo not given)	/	.	.	.	.	/
Cc1ccc(Cl)cc1N1CCN(C(=O)c2cc3c(=O)n(C)c4ccccc4c3n2C)CC1	.	.	.	.	48.3	.
Cc1ccc(O)c(Cn2nnc3ccccc32)c1	.	.	.	.	.	.
O=C(Oc1ccccc1)c1cccnc1Oc1ccccc1	.	.	.	.	.	.
CC(=O)c1c2c3c(cccc3n(C)c1=O)C(=O)c1ccccc1-2	.	/	/	/	/	.
CCCCN1C=C(C(=O)OC)C(c2ccccc2Cl)C(C(=O)OC)=C1	.	.	.	.	45.7	.
O=[N+]([O-])c1ccc(Sc2nc3ccccc3o2)c([N+](=O)[O-])c1	.	.	52	.	.	.
O=C(O)c1cc(S(=O)(=O)NCCN2CCNC2=O)ccc1O	.	.	.	.	.	.
COc1cccc(NC(=O)CN(C)C(C)C(=O)NC(=O)NC2CCCCC2)c1 (stereo not given)	.	.	.	.	.	.
O=C(O)Cc1ccc(NC(=O)C2CC=CCC2C(=O)O)cc1 (stereo not given)	44	/	/	/	/	/
COc1ccc(/C=N/NC(=O)c2cc3c(ccc4ccccc43)o2)cc1OC	.	.	.	.	.	.
CCCCCCC(=O)Nc1nc(C)c(-c2csc(Nc3cc(Cl)ccc3C)n2)s1	.	.	.	.	87	.
COc1ccc(S(=O)(=O)N2CCOC2CNC(=O)C(=O)NCc2ccc3c(c2)OCO3)cc1OC (stereo not given)	.	.	.	.	.	.
CCN1CCN(Cc2ccc(NC(=O)c3ccc(C)c(/C=C/c4cnc(Nc5cc(N6CCNCC6)nc(C)n5)cn4)c3)cc2C(F)(F)F)CC1	.	.	.	.	87	.
SMILES	GRK2 aptamer HTS	LMPTP block	DNMT1 block	STEP inh	SUMO1-SIM PPI	Scp-1 inhibitor
CCCc1nc2c(=O)n(C)c(=O)nc-2n(C)n1	/	71.5	96.8	75.6	.	.
N#C/C(=C/c1ccc(C(=O)O)cc1)C(=O)Nc1ccccc1	.	.	.	.	.	.
CCC1=NN2C(=N)/C(=C\c3cccn3-c3ccc(Cl)cc3)C(=O)N=C2S1	.	.	.	.	.	.
O=C(CCN1C(=O)/C(=C/c2ccccc2Cl)SC1=S)NC1C=CS(=O)(=O)C1 (stereo not given)	.	.	54.3	.	.	.
Cc1ccc(S(=O)(=O)N(C)CC(=O)NNC(=O)CCS(=O)(=O)c2ccccc2)cc1	.	.	.	.	.	.
COc1ccc(C2NC(=S)NC(C)=C2C(=O)Nc2ccccn2)cc1 (stereo not given)	.	.	.	.	56.9	.
Oc1[nH]c2ccccc2c1N=Nc1ccccc1Cl	/	.	53.9	.	.	.
O=C(N/N=C/c1ccncc1)c1cc2c(ccc3ccccc32)o1	.	.	.	.	52.5	.
Cc1cc(OCC(=O)NC(Cc2c[nH]c3ccc(O)cc23)C(=O)O)c2c(C)c(C)c(=O)oc2c1 (stereo not given)	.	.	.	.	.	.
COc1cccc(CNS(=O)(=O)c2ccc3c(c2)N(C(C)=O)CCO3)c1	.	.	.	42.3	.	.
Cc1cc(Br)cn2c(Cc3ccccc3)c(-c3ccco3)nc12	/	.	.	.	.	/
CC(=O)N1CCN(c2ccc(S(C)(=O)=O)cc2[N+](=O)[O-])CC1	.	.	.	.	.	.
CC1=CN2C(c3cccc([N+](=O)[O-])c3)=NON(c3ccc(C)cn3)C2C=C1 (stereo not given)	/	.	.	.	.	/
Cc1ccc(C)c(C(=O)CN2Cc3ccccc3C2=O)c1	.	.	.	.	45.8	.
Cc1cc(C)c(S(=O)(=O)c2ccccc2)c(OC(=O)c2c(Cl)cc(Cl)cc2Cl)n1	.	.	.	.	42	.
NC(=O)c1c(NC(=O)CN2CCN(S(=O)(=O)c3ccccc3)CC2)sc2c1CCC2	.	.	.	.	.	.
Cc1cccc(NC(=O)CSc2nnc(-c3ccco3)c(-c3ccco3)n2)c1	/	.	.	.	.	.
Oc1ccccc1/C=N/[n+]1ccccc1	.	.	.	.	.	103.2
CCCn1c(SCC(=O)Nc2ccc3c(c2)OCO3)n[nH]c1=O	.	.	.	.	35	.
CCOC(=O)C1=C(COC(=O)/C=C/c2ccc(OC)cc2)NC(=O)NC1C (stereo not given)	/	.	.	.	.	.
COc1ccc(Cl)cc1Nc1nc(-c2sc(NC(=O)C(C)(C)C)nc2C)cs1	.	.	.	.	87	.
C/C(N)=C(/C#N)C(=O)CSc1nnc(Nc2c(C)cccc2C)s1	.	.	.	.	.	70
COc1cc2c(cc1OC)C(c1cc(Br)ccc1F)N(C(=O)CCl)CC2 (stereo not given)	.	.	.	.	.	.

Source: PubChem BioAssay (several laboratories)
